LMPTP block = blocks human LMPTP phosphatase; P24666; recombinant LMPTP-A, OMFP fluorogenic substrate, fluorescence intensity; inhibition, % at 20 µM; actives 0.22% (n = 360,000); AID 651560;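 active = compounds that cut the enzyme signal by at least half of the control window in the single-dose screen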;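 also: plate controls were DMSO wells with enzyme plus substrate for no effect and substrate without enzyme for full effect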
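Test system: LMPTP-A phosphatase enzyme. Amount: LMPTP-A at 0.625 nM final in the reaction. Reagent: OMFP substrate, 400 µM final. Times: 50 min at room temperature. Signal: endpoint fluorescence intensity from OMFP dephosphorylation. Read-out basis: % inhibition. Benchmarks: no-enzyme and uninhibited controls.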
SUMO1-SIM PPI = SUMO1-SIM interaction modulation. P63165. SUMO1 binding to a labelled peptide, TR-FRET, 1 h. inhibition, % at 20 µM. actives 0.33% (n = 360,000). AID 602429; in the data active = inhibition above about 37%
GRK2 inh = blocks RNA aptamer binding to human GRK2; P25098; bead flow cytometry, FAM-aptamer displacement from GRK2; inhibition of aptamer binding, % at 10 µM; actives 0.59% (n = 330,000); AID 488847;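 active = inhibition of aptamer binding above 40%, roughly 3 SD of noise, on plates passing a quality check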;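 also: median bead fluorescence of bound FAM aptamer so fluorescent compounds give negative values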
STEP block = STEP (human) phosphatase inhibition. actives 0.25% (n = 360,000). recombinant STEP, OMFP fluorogenic substrate, fluorescence. inhibition, % at 20 µM. AID 588621. P54829;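 active = inhibition at 20 µM, scaled per plate between control wells, above about 37%, limit read from the data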;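 also: 0% = DMSO with enzyme and substrate and 100% = substrate only without enzyme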
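Material: STEP (striatal-enriched tyrosine phosphatase) enzyme, cell-free; Compound dosing: 20 µM single dose in 1% DMSO; Technique: fluorescence read at 480 nm ex / 540 nm em; Times: reaction 20 min, ambient temperature; Medium: 50 mM Bis-Tris pH 6.0 with 2.5 mM DTT and 0.005% Tween 20; Also added: OMFP at 25 µM.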
Scp1 inh = Scp-1 (human) phosphatase inhibition | inhibition, % at 20 µM | Q9GZU7 | actives 0.88% (n = 340,000) | Recombinant Scp1, phosphopeptide, malachite green phosphate absorbance;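 active = inhibition above about 50% at 20 µM, limit read from the data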;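 also: plate controls were DMSO wells with enzyme for no effect and wells lacking enzyme for full effect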
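Test system: SCP-1 phosphatase catalytic domain, residues 76-261 | Compound dosing: One concentration, 20 µM, with 1.0% DMSO | Schedule: 45 min room-temperature reaction, 5 min colour, 30 min stabiliser | Detection: Absorbance at 630 nm | Read-out basis: % inhibition of SCP-1 phosphate liberation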
DNMT1 inh = blocks human DNA methyltransferase DNMT1; P26358; inhibition (reported as % activation of signal), % at 10 µM; DNMT1 molecular beacon, Hinp1I cleavage, fluorescence; actives 0.83% (n = 360,000); in the data active = inhibition above about 50%
Target sequence (P26358 504-1616 limits assumed): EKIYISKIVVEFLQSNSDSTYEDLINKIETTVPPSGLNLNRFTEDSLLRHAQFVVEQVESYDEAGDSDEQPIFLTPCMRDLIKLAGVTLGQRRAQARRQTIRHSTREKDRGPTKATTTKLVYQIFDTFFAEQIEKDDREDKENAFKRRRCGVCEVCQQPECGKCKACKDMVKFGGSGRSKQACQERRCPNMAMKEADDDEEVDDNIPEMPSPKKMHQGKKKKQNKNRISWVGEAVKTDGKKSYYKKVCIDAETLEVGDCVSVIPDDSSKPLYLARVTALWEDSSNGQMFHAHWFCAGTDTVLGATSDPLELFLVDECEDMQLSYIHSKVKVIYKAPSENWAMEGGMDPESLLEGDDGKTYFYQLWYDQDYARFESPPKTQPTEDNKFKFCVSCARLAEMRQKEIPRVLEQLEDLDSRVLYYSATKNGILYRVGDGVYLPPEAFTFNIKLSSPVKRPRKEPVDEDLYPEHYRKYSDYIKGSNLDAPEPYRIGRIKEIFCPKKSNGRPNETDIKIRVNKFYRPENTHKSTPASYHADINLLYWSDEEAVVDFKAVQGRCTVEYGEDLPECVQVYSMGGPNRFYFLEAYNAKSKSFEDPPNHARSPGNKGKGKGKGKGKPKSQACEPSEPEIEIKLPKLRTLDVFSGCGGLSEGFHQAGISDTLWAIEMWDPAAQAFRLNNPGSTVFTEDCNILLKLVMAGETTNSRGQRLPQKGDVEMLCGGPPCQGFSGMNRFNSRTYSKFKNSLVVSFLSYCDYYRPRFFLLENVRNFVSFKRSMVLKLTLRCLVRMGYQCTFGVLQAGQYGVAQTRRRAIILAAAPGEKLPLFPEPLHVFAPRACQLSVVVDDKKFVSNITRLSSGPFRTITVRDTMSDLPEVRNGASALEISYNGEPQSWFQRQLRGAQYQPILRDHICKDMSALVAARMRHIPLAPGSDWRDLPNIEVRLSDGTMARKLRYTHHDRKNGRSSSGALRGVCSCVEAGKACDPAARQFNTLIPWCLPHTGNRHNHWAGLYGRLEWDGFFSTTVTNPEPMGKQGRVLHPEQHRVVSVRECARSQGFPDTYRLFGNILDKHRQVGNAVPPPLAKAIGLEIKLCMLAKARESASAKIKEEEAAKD
Beacon interf DR = beacon fluorescence artifact, dose response counter-screen. IC50, µM. shares compounds with DNMT1 inh. 200 tested, under 10 active. AID 602382. molecular beacon fluorescence, spectral interference counter-screen; call rule not given here
DNMT1 inh conf = confirmation of human DNMT1 inhibitors | DNMT1 molecular beacon HinP1I cleavage, fluorescence | actives 8% (n = 2,300) | inhibition, % at 10 µM | shares compounds with DNMT1 inh;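 active = average inhibition of at least 30% in the single-concentration confirmation test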
Beacon interf = counter-screen for DNMT1 inhibitors: spectral interference; actives 1% (n = 2,300); AID 602387; DNMT1 molecular beacon spectral interference counterscreen, fluorescence 485/520; shares compounds with DNMT1 inh; activation (fluorescence interference), % at 10 µM;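 active = activation of at least 30% at 10 µM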;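 also: DNMT1 catalytic domain with a HinP1I cleavage step and a FAM/dabcyl DNA beacon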
An asterisk follows results filed as active; . = not tested or not shown. This is a sample that favours compounds with a hit; in the whole collection about 2.2% have one here.

SMILES	LMPTP block	SUMO1-SIM PPI	GRK2 inh	STEP block	Scp1 inh	DNMT1 inh	DNMT1 inh conf	Beacon interf	others
O=C(Nc1nnc(-c2ccccc2SCc2ccccc2)s1)Nc1ccccc1F	-2	2	0	1	-3	42	.	.
CN(C)CCNC(=O)Cn1c(=O)c2cccn2c2ccc(F)cc21	-1	5	0	3	-7	5	.	.
CC1(C)CC(=O)C=C(c2ccc(-c3cccc(C(N)=O)c3)cc2)C1=O	0	-29	.	-1	.	-1	.	.
Cc1ccnc(N/C=C/C(=O)c2ccc(Br)cc2)c1	0	1	0	1	0	4	.	.
CN1C(=O)C(N=Nc2ccc([N+](=O)[O-])cc2)SC1=S (stereo not drawn)	4	-9	.	1	3	-12	.	.
O=C(O)c1cc(-c2ccco2)nn1-c1ccc(Cl)cc1	11	25	.	11	67*	96*	12	3
Cc1cccc2cc3c(N)c(C#N)sc3nc12	3	-8	1	-4	-8	-5	.	.
CN(/N=C/c1c[nH]c2ccccc12)c1cnn(-c2ccc(F)c(Cl)c2)c(=O)c1Cl	1	-1	4	-3	3	111*	3	8
N#Cc1c(NC(=O)/C=C/c2ccco2)sc2c1CCCC2	1	-4	0	1	6	7	.	.
O=C(COC(=O)c1ccc(S(=O)(=O)NCc2ccco2)cc1)NCc1ccccc1	3	5	7	5	25	19	.	.
O=C(NCC(F)(F)F)c1csc([C@@H]2O[C@H](CO)[C@H](O)[C@H](O)[C@H]2O)n1	-1	2	.	-4	.	4	.	.
Cc1ccc(S(=O)(=O)N2CCCCC2)cc1NC(=O)CCN1C(=O)C2CC=CCC2C1=O (stereo not drawn)	-2	0	0	0	-5	-1	.	.
Cc1c(C)c2c(OCC(=O)Nc3cccnc3)cc3c(c2oc1=O)CCC(C)(C)O3	1	14	0	5	-1	55*	1	2
Fc1ccc(CNc2ccc(N3CCN(Cc4ccccc4)CC3)cc2)cc1	2	-1	0	2	6	62*	1	4
Cc1ccc(-c2nc3ccccc3s2)cc1NC(=S)NC(=O)/C=C/c1ccco1	0	13	0	6	-8	54*	-2	-5
CCOC(=O)/C=c1/s/c(=C/c2ccc3cc(OC)ccc3c2)c(=O)n1CC(=O)NCc1ccc2c(c1)OCO2	2	13	.	-5	-10	54*	1	4
COc1ccc(NC(=O)C(c2cc3ccccc3o2)n2c(=O)c(-c3cc4ccccc4[nH]3)nc3ccccc32)cc1 (stereo not drawn)	5	-3	.	.	.	.	.	.
O=C(O)c1cc([N+](=O)[O-])ccc1-c1ccc([N+](=O)[O-])cc1C(=O)O	2	-6	.	24	.	61*	4	2
COc1ccc(CN(C)C(=O)/C=C/[C@H]2O[C@@H](n3cc(C)c(=O)[nH]c3=O)C[C@@H]2O)cc1OC	0	5	.	-4	.	7	.	.
O=C(O)c1cc([N+](=O)[O-])ccc1N1CCCCC1	3	-28	0	1	15	2	.	.
CCOC(=O)c1c(NC(=O)C2CCCO2)sc(C(=O)OC(C)(C)C)c1C (stereo not drawn)	2	5	0	8	0	51*	2	5
CN1CCN(C(=O)CCN2C(=O)c3ccccc3C2=O)CC1	0	-3	1	-1	-1	51*	1	2
O=c1c2ccccc2sn1-c1ccc(Cl)cc1	0	2	.	-2	.	-2	.	.
O=C(COc1ccc(Cl)cc1Cl)Nc1ccc(C(=O)Nc2ccccc2C(=O)O)cc1	14	41*	0	11	30	84*	18	5
COc1cccc(CN2CCC2(C)C(=O)NCc2cccc(C(F)(F)F)c2)c1OC (stereo not drawn)	-3	17	.	-1	.	6	.	.
SMILES	LMPTP block	SUMO1-SIM PPI	GRK2 inh	STEP block	Scp1 inh	DNMT1 inh	DNMT1 inh conf	Beacon interf	others
C#Cc1ccc([C@@H]2C=C(C(=O)NCc3ccccc3)O[C@H](OCCCCO)C2)cc1	5	3	4	0	20	54*	3	3
Cc1cc(=O)oc2c(C)c(OC(C)C(=O)NC(Cc3c[nH]c4ccc(O)cc34)C(=O)O)ccc12 (stereo not drawn)	0	10	3	0	15	85*	3	1
CCc1cccc(OCCCCN(CC)CC)c1	0	1	0	0	-5	55*	4	5
Cc1ccc(NC(=O)CSc2nc3ccccc3c3nc4ccccc4n23)cc1	0	2	0	0	3	52*	2	-6
CN(C)S(=O)(=O)c1ccc(NC(=O)Cn2nc(-c3ccc4c(c3)OCCO4)ccc2=O)cc1	3	4	.	1	-5	19	.	.
CCOC(=O)C1=C(C)N=c2s/c(=C/c3ccc(OCC(=O)O)c(OC)c3)c(=O)n2C1c1ccc(Cl)cc1 (stereo not drawn)	3	7	0	36	51*	58*	59*	-1	Beacon interf DR=>99
COc1ccc(C=NNc2ccc([N+](=O)[O-])cc2S(=O)(=O)Nc2ccccc2C(=O)O)cc1OC	2	3	2	-3	-4	-22	.	.
CCC(=O)Nc1ccc2nc3c(=O)[nH]c(=S)[nH]c3nc2c1	6	-3	36	6	67*	55*	4	3
O=[N+]([O-])c1ccc(/C=N/Nc2nc(N3CCCCCC3)nc(N3CCCCCC3)n2)o1	4	-6	1	2	12	66*	0	1
O=C(Nc1cnn(C23CC4CC(CC(C4)C2)C3)c1)c1cnn2c(C(F)(F)F)cc(-c3ccco3)nc12	3	0	0	8	9	58*	-2	-2
O=C(O)CN1C(=O)/C(=C\c2cc(Br)ccc2OCc2ccc(Cl)cc2)SC1=S	14	61*	2	16	-7	61*	56*	-9	Beacon interf DR=>99
COc1ccc(C(=O)Nc2ccccc2C(=O)Nc2cccc(C)n2)cc1	0	1	1	-1	8	83*	15	4

Bioassay records as filed in PubChem BioAssay.
